Measured values as given in article PMC2849840 (Molecular pharmaceutics, 2010).
Each block holds one compound with its values, some of them ahead of it.

What was measured:
MDCK-MDR1 cells [1] = tested on: MDCK-MDR1 cells
MDCK-MDR1 cells [2] = experiment: Uptake of radiolabelled substrates into MDCK-MDR1 cells in DPBS with HEPES
[3] = tested on: ATP production in MDCK-MDR1 cells; experiment: ATP assay; assay type: cell-based; details: 20 mM HEPES in culture medium
In short: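 MDCK-MDR1 cells grown in DMEM with 10% heat-inactivated calf serum at 37 °C, 5% CO2, in 96-well plates for 6–7 days to full confluence, in medium without HEPES (Set 1) or with 20 mM HEPES (Set 2). Cells lysed for […]; ATP in lysate read by luminescence kit, with protein measured by Bradford. At least triplicate; mean ± SD.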

[4] = Bidirectional transepithelial transport of [3H]lopinavir across MDCK-MDR1 cells; assay type: in vitro ADME; details: dog, MDCK-MDR1, 37 °C; for Papp A→B at 0.5 μCi/mL: MDCK-MDR1, pH 7.4, PappA-B; for Papp B→A at 0.5 μCi/mL: MDCK-MDR1, pH 7.4, PappB-A
MDCK-MDR1 cells [5] = assay type: in vitro ADME

- accumulation into cells versus control (0 mM HEPES) (MDCK-MDR1 cells [1]): significant reduction
SMILES: CC(C)c1nc(CN(C)C(=O)N[C@H](C(=O)N[C@@H](Cc2ccccc2)C[C@H](O)[C@H](Cc2ccccc2)NC(=O)OCc2cncs2)C(C)C)cs1 [ritonavir]

- Papp A→B at 0.5 μCi/mL ([4]; 25 mM HEPES in DPBS): 22.8 ± 1.03 ×10⁻⁶ cm/s
- Papp A→B at 0.5 μCi/mL ([4]; Control (0 mM HEPES) in DPBS): 30.2 ± 2.56 ×10⁻⁶ cm/s
- Papp B→A at 0.5 μCi/mL ([4]; 25 mM HEPES in DPBS): 165 ± 11.1 ×10⁻⁶ cm/s
- Papp B→A at 0.5 μCi/mL ([4]; Control (0 mM HEPES) in DPBS): 148 ± 7.92 ×10⁻⁶ cm/s
- accumulation by Set 2 cells compared with Set 1 cells (MDCK-MDR1 cells [5]; Set 2 grown with 20 mM HEPES, Set 1 without, 0, 15, 25 mM HEPES in DPBS): significantly less
- accumulation by Set 2 cells compared to Set 1 cells (MDCK-MDR1 cells [5]; in the presence of 1 μM or 2 μM unlabelled lopinavir, DPBS with 25 mM HEPES): higher accumulation
- elevation of accumulation, Set 2 versus Set 1 cells (MDCK-MDR1 cells [5]; in the presence of 5 μM unlabelled lopinavir, DPBS with 25 mM HEPES): not statistically different
- accumulation into cells versus control (0 mM HEPES) (MDCK-MDR1 cells [1]): significant reduction
SMILES: Cc1cccc(C)c1OCC(=O)N[C@@H](Cc1ccccc1)[C@@H](O)C[C@H](Cc1ccccc1)NC(=O)[C@H](C(C)C)N1CCCNC1=O [lopinavir]

- change of uptake in the presence of HEPES (MDCK-MDR1 cells [2]; 15 and 25 mM HEPES): no significant change
SMILES: N[C@@H](Cc1ccccc1)C(=O)O [phenylalanine]

More lines, now with the values behind:

SMILES: N[C@@H](CCC(=O)O)C(=O)O [glutamic acid]
- elevation of uptake over the control (MDCK-MDR1 cells [2]; 15 mM HEPES): about 30%
- elevation of uptake over the control (MDCK-MDR1 cells [2]; 25 mM HEPES): ~45%

SMILES: O=S(=O)(O)CCN1CCN(CCO)CC1 [HEPES, 4-(2-hydroxyethyl)-1-piperazineethanesulfonic acid]
- elevation of ATP production, Set 2 compared to Set 1 [3]: 70%
